# beta cell repl – inducers of beta-cell replication in MIN6 cells; 330,000 tested, 0.29% active; AID 2380; MIN6 cells proliferation, ATPlite luminescence, 48 h; cells starved in 0.2% serum; 100% = growth in 10% serum; proliferation, % at 10 µM;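 active means compounds whose signal lies at least 3.5 SD above the mean of all wells on their plate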;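 further: 0% = DMSO-treated cells in low-serum medium and 100% = 10% serum control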
# Yeast superoxide – lowers age-related superoxide in aged yeast cells; AID 2690; S. cerevisiae aged cells, superoxide DHE fluorescence; stronger effect = lower value; superoxide response (% of plate mean), % at 10 µM; 330,000 tested, 0.18% active;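 active means superoxide response under a set limit, about three screen SD below normal, cut at about 65% in these data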;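 further: yeast aged for seven days with compound at 30 °C before DHE staining; 100% = average MFI of all compound-treated wells on the plate with controls excluded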
# PG9 binder – small molecules binding HIV-1 gp120 antibody PG9; TR-FRET gp120-PG9 antibody binding; inhibition, % at 6.7 µM; 360,000 tested, 0.43% active; AID 624416; in the data active means inhibition above about 8.5%
# Rce1 inh – yeast Ras-converting enzyme inhibition. Q03530. 290,000 tested, 0.27% active. calls only. yeast membranes, quenched prenylated peptide cleavage fluorescence;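 active means fall in fluorescence gain of 50% or more versus controls, with final raw signal at or below 3038400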;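 further: plate controls were neutral control wells for no effect and wells lacking membranes for full effect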
# Target sequence (Q03530 whole entry, looked up): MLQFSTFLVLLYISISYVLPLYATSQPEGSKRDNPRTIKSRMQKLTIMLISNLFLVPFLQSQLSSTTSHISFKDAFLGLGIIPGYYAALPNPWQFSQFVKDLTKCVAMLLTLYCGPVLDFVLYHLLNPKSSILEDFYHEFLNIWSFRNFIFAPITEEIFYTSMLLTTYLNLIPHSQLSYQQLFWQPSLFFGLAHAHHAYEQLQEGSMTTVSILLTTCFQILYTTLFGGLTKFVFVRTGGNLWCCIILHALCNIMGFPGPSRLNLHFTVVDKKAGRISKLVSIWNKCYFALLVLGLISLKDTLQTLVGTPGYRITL
# Rev-erbA mod – modulators of human Rev-erb alpha DNA binding; P20393; Rev-erbα–FITC-DNA binding, fluorescence polarization, 90 min; activity, % at 10 µM; 370,000 tested, 0.79% active;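 active means activity above about 14%, limit read from the data; passing the limit was not always enough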;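 further: 0% = DMSO wells with 35 nM protein and 100% = DMSO wells with 750 nM protein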
# UCH37 inh – human UCH37 deubiquitinating enzyme inhibition | purified proteasome/UCH37, Ub-AMC cleavage fluorescence | Q9Y5K5 | 330,000 tested, 0.33% active | AID 588478 | inhibition, % (test concentration not listed);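 active means mean inhibition over replicate wells above about 20%, limit read from the data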;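 further: 0% = compound-free wells with enzyme and 100% = wells lacking proteasome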
#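 assay system = human UCH37 enzyme supplied as purified proteasome complex | amount = proteasome at 0.15 nM in the dispensed enzyme solution | schedule = 30 min compound-proteasome preincubation then 25 min substrate reaction, room temperature | measured by = fluorescence, ex 355 nm, em 460 nm | benchmarks = no-proteasome wells (full inhibition) and compound-free wells (no inhibition)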
# Starred values were filed as active, the others as inactive; i = inactive; . = no result shown; + = active, no number. A selection: hits, their analogues and other compounds. The true share with any hit is near 1.9%.
SMILES,beta cell repl,Yeast superoxide,PG9 binder,Rce1 inh,Rev-erbA mod,UCH37 inh
CC(=NNC(=O)c1ccccc1NC(=O)c1ccc(Cl)cc1)c1ccncc1,.,.,.,.,.,0
O=C(NN=Cc1ccccc1OC(F)F)c1cc(-c2ccncc2)nc2ccccc12,.,.,.,.,.,0
CC(CC(=O)N1CCN(C=O)CC1)=NNC(=O)c1ccc(Br)cc1,.,.,.,.,.,2
COc1cccc(NC(=O)Cn2nnc(C(=O)Nc3ccccc3)c2N)c1,4,95,-1,i,0,-2
CCn1cc(/C=C(\NC(=O)c2ccccc2F)C(=O)N2CCCC2)c2ccccc21,-3,99,.,+,.,12
COc1ccc(N(CC(=O)NN=Cc2cccnc2)S(=O)(=O)c2ccc(C)cc2)cc1OC,.,.,.,.,.,5
O=C(CCCN1C(=O)/C(=C\c2ccccc2)SC1=S)N1CCOCC1,0,107,-4,.,-5,8
CCOC(=O)c1cnc2cc(C)nn2c1C,-4,98,0,i,-4,1
CSc1ccc(C=NNC(=O)CNc2ccc(C)cc2)cc1,.,.,.,.,.,1
CC(C)C[C@H](NC(=O)c1nc[nH]c1C(=O)N1CCNCC1)C(=O)OCc1ccccc1,-3,94,2,+,-4,.
CC(C)(C)c1cc(/C=N/O)cc(C(C)(C)C)c1O,0.0*,97,0,i,10,.
COc1cccc(C=Nn2cnc3c(cnn3-c3ccccc3)c2=O)c1,.,.,.,.,.,6
COC(=O)c1ccccc1S(=O)(=O)N1CCC(C(=O)OC(C)C(=O)Nc2ccccc2OC)CC1 (centres undefined),4,98,-1,.,1,3
CCC(C=NNC(=O)C(N)=O)CC,.,.,.,.,.,-2
CN(/C=C/C(=C\C=[N+](C)c1ccccc1)OCCCS(=O)(=O)[O-])c1ccccc1,-6,91,-1,i,-11,20*
Cc1nn2c(NCCN(C)C)c3c(nc2c1-c1ccccc1)CCCC3,-4,107,-3,+,-7,.
CC(=O)Nc1c(Br)cc2c(c1Br)Cc1cc([N+](=O)[O-])ccc1-2,.,.,-1,.,0,6
O=C(NN=Cc1sc(=O)[nH]c1-[n+]1ccccc1)c1ccccc1[O-],.,.,.,.,.,20*
COc1ccc(N(CC(=O)NN=Cc2cccs2)S(=O)(=O)c2ccccc2)cc1,.,.,.,.,.,1
CCOc1cccc(C=NNC(=O)c2cccnc2)c1O,.,.,.,.,.,4
Oc1ccc(/C=N/n2cc(-c3ccccc3)[nH]c2=S)cc1,-4,112,-3,+,10,.
Cc1cc(-c2n[nH]c(=S)n2N=Cc2c[nH]c3ccccc23)n[nH]1,.,.,.,.,.,4
CCC1(C)N=C(N)Nc2nc3cc(C)c(C)cc3n21 (centres undefined),1,64*,0,i,5,.
CC[n+]1c(/C=C/c2ccc(OC)c(OC)c2)ccc2ccccc21,-1,106,-4,i,-3,-13
CN(C)/C=C/C(=O)c1ccc(-n2cccc2)cc1,-3,97,-1,i,5,22*
SMILES,beta cell repl,Yeast superoxide,PG9 binder,Rce1 inh,Rev-erbA mod,UCH37 inh
NC(=O)CCCn1c(C(=O)c2cc(Cl)c(N)c(Cl)c2)c2ccc(C(F)(F)F)cc2[n+]1[O-],-3,98,-1,+,2,2
O=c1[nH]c(/C=C\c2ccc(O)c(Cl)c2)nc(O)c1[N+](=O)[O-],2,110,-7,i,0,21*
C[C@@]12CCC=C[C@H]1[C@H](c1ccc(/C=C/c3ccccc3)cc1F)N(Cc1ccccc1)C2=O,-8,109,0,+,4,2
O=S(=O)(Nc1cccc2ccccc12)N1CCCC1,3,126,0,+,10,-4
Oc1c(N=NC(=S)Nc2ccccc2F)c2ccccc2n1Cc1ccccc1F,-5,102,-1,+,0,9
CCN(CC)C(=O)C1=C(C)NC(=S)NC1c1cccs1 (centres undefined),2,99,-5,i,2,27*
O=C(O)CCc1ccc(-c2cccs2)n1Cc1ccco1,-2,109,-2,+,1,-8
C=CCC[C@H](Cc1ccc(F)cc1)C(=O)OC[C@H](Cc1c[nH]c2ccccc12)NC(=O)[C@@H](CC=C)CC(=O)NCCO,-6,100,2,.,3,25*
Cc1cc(C)n(Cc2cccc(C(=O)NN=Cc3ccncc3)c2)n1,.,.,.,.,.,-1
COc1cc(C=NN2C(=O)c3ccccc3NC2(C)c2cccc([N+](=O)[O-])c2)cc(Br)c1O (centres undefined),.,.,.,.,.,0
O=C1C(=O)N(C/C=C/c2ccccc2)c2ccccc21,-6,100,-1,+,6,.
COc1cccc(NC(=O)Nc2cccn(Cc3ccc(C)cc3)c2=O)c1,-5,94,0,+,4,.
CC(=O)Nc1cccc(NC(=O)c2cc(-c3cccnc3)nc3ccc(Br)cc23)c1,-4,73,8,i,4,4
CN(C)/C=N/c1ncc(C(=O)c2ccccc2)s1,-2,110,-1,i,-5,.
CN(C)S(=O)(=O)c1ccc(NC(=O)/C=C/c2ccccc2Cl)cc1,-4,102,-2,+,1,-2
CCOc1ccc2[nH]c3c(N4CCc5ccccc5C4)ncnc3c2c1,-6,89,-3,+,2,.
COCCCNC(=O)c1cc2cc3cc(OC)ccc3nc2o1,-1,90,-2,+,-3,-391
Cc1cc(NCCCCCCCNc2cc(C)nc3cc([N+](=O)[O-])ccc23)c2ccc([N+](=O)[O-])cc2n1,.,.,13*,.,-4,.
Cc1ccc(F)cc1N=Cc1c(O)c2ccccc2oc1=O,-3,95,.,i,.,-31
O=C(CSc1nnc(SCc2ccc(Cl)cc2)s1)c1ccc2c(c1)OCO2,0,110,-3,i,4,22*
COc1cc(C=NNC(=O)c2cc(-c3ccccc3)nc3ccccc23)ccc1O,.,.,.,.,.,4
Oc1ccc(C=Nn2c(C3CCCCC3)n[nH]c2=S)c(O)c1,.,.,.,.,.,5
O=C(Nc1ccc(Br)cn1)C1CCCN1S(=O)(=O)c1ccccc1 (centres undefined),4,102,-1,i,-1,30*
Cc1ccc(CNC(=O)c2cc(-c3ccccc3)nn2CC2CC(c3cccc([N+](=O)[O-])c3)=NO2)cc1 (centres undefined),-4,.,2,+,-6,4
Cc1cccc(NC(=O)CCN2C(=O)c3ccccc3C2=O)n1,2,92,2,i,6,2
CC(C)N1CCN(Cc2ccc(OCc3ccccc3)cc2)CC1CCO (centres undefined),-2,95,0,+,1,.
O=C(Nc1ccccc1)c1sc(Cl)nc1-c1ccccc1,0,105,-1,i,-1,3
CC(C)(C)c1cc[n+](-c2[nH]c(=O)sc2C=N/N=C(\[O-])c2ccccc2)cc1,.,.,.,.,.,21*
CC(=NNC(=O)Cc1cc(=O)[nH][nH]1)c1cccc([N+](=O)[O-])c1,.,.,.,.,.,-2
